Experiments:
[1] = tested on: Rattus norvegicus; assay: Protection against STZ-induced diabetic retinopathy Brown Norway rat model assessed as reduction in vascular leakage by measuring retinal vascular permeability at 23 mg/kg, ip administered daily for 4 weeks starting at 2 weeks post STZ challenge measured per mg of total retinal protein by Evan blue dye based assay (reference value: 0.090 +/- 0.015 microg); assay type: functional
Procedure, shortened: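 Male Brown Norway rats aged 8 weeks (legend: 7–8 weeks) made diabetic with STZ 55 mg/kg i.p.; blood glucose >350 mg/dl at day 3. Starting 2 weeks after STZ, daily i.p. compound or same-volume vehicle for 4 weeks. Under ketamine/xylazine, Evans blue 30 mg/ml at 1 µl/g given i.v. via femoral vein and circulated 2 h. Perfusion with 1% paraformaldehyde in citrate buffer, pH 4.2, at 37°C. Retina extracted in formamide 18 h at 70°C, ultracentrifuged, A620 read. Dye amount from a standard curve, normalized to total protein. Groups compared by Student's t-test, mean ± SD.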

[2] = Toxicity in STZ-induced diabetic retinopathy Brown Norway rat model assessed as liver weight at 23 mg/kg, ip administered daily for 4 weeks starting at 2 weeks post STZ challenge relative to body weight (reference value: 4.36 +/- 0.37%); assay type: organism-based; settings: in vivo
[3] = target: T1, Peroxisome proliferator-activated receptor alpha (Homo sapiens) (UniProt Q07869); assay: Agonist activity at human PPARalpha expressed in nonhuman mammalian cells assessed as maximal increase in receptor transcriptional activity incubated for 22 to 24 hrs by luciferase reporter gene assay relative to GW590735; assay type: cell-based
T1 sequence (whole entry): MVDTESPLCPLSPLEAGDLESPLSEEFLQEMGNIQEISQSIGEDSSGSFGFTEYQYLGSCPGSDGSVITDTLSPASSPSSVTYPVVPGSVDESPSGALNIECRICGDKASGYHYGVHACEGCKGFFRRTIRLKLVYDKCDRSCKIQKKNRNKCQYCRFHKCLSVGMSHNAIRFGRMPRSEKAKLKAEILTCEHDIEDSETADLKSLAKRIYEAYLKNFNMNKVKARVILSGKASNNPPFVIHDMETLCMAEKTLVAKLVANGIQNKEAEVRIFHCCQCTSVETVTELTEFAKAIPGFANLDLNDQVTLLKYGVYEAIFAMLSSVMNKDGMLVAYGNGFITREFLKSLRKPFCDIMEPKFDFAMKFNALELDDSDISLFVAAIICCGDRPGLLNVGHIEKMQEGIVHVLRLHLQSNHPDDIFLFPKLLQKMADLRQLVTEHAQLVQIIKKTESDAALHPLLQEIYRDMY

[4] = target: T2, Peroxisome proliferator-activated receptor alpha (Homo sapiens, UniProt Q07869)
T2 sequence (Q07869 whole entry): T1 sequence (whole entry)

[5] = target: T1, Peroxisome proliferator-activated receptor alpha (Homo sapiens); assay: Binding affinity to His tagged PPARalpha LBD (unknown origin) expressed in Escherichia coli Rosetta (DE3) assessed as change in entropy at 25 degree C by isothermal titration calorimetry
[6] = target: T1, Peroxisome proliferator-activated receptor alpha (Homo sapiens); assay: Binding affinity to His-tagged PPARalpha LBD (unknown origin) expressed in Escherichia coli Rosetta (DE3) assessed as change in enthalpy at 25 degree C by isothermal titration calorimetry
[7] = target: T3, Peroxisome proliferator-activated receptor gamma (Homo sapiens, UniProt P37231); assay: Agonist activity at human PPARgamma expressed in nonhuman mammalian cells assessed as increase in receptor transcriptional activity incubated for 22 to 24 hrs by luciferase reporter gene assay; assay type: cell-based
T3 sequence (P37231 whole entry): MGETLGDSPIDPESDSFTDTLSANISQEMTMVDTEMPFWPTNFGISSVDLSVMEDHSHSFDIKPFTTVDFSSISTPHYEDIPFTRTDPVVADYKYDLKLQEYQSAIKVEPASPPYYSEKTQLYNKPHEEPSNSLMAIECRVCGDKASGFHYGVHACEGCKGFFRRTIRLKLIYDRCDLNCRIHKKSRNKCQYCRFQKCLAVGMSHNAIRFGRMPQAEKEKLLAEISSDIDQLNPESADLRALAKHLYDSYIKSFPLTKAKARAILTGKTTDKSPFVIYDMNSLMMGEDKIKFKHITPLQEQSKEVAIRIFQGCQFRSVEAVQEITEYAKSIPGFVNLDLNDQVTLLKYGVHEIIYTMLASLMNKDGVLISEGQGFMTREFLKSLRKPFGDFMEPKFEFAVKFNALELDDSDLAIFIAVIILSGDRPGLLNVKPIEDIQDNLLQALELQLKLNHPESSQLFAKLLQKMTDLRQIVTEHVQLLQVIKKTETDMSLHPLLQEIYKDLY
Procedure, shortened: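 Reporter cells (nonhuman mammalian, engineered PPAR receptor with luciferase linked to response promoter) pre-incubated 4–6 h at 37 °C, 5% CO2 in medium with 10% charcoal-stripped FBS. Medium replaced with compound-containing screening medium, 22–24 h at 37 °C, then luciferase detection reagent, luminescence read. Multi-point dose-response for EC50; mean ± SEM of at least two separate experiments in triplicate.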

[8] = target: T4, Peroxisome proliferator-activated receptor delta (Homo sapiens, UniProt Q03181); assay: Agonist activity at human PPARdelta expressed in nonhuman mammalian cells assessed as increase in receptor transcriptional activity incubated for 22 to 24 hrs by luciferase reporter gene assay; assay type: cell-based
T4 sequence (Q03181 whole entry): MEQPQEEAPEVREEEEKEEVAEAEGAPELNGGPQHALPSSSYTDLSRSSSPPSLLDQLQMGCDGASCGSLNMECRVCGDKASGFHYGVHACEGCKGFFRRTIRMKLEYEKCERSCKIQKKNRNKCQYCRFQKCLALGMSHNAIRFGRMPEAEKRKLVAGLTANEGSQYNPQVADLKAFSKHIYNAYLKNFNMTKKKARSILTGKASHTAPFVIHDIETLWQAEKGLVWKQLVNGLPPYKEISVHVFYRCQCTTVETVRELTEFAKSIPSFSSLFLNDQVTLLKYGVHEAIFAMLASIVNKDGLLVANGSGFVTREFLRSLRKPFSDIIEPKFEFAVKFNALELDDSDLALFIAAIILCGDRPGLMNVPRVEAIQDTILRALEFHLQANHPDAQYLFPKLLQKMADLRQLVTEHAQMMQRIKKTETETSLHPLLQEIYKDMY

[9] = species: Homo sapiens; assay: Selectivity index, ratio of EC50 for human PPARdelta expressed in nonhuman mammalian cells to EC50 for human PPARalpha expressed in nonhuman mammalian cells measured after 22 to 24 hrs by luciferase reporter gene assay; assay type: cell-based
Procedure, shortened: (§1)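 Reporter cells (non-human mammalian) expressing human PPARα, γ or δ linked to a luciferase reporter were pre-incubated 4–6 h at 37 °C, 5% CO2 in medium with 10% charcoal-stripped FBS. SI = EC50(PPARγ or δ)/EC50(PPARα).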

[10] = species: Homo sapiens; assay: Selectivity index, ratio of EC50 for human PPARgamma expressed in nonhuman mammalian cells to EC50 for human PPARalpha expressed in nonhuman mammalian cells measured after 22 to 24 hrs by luciferase reporter gene assay; assay type: cell-based; procedure, shortened: as §1

SMILES	fold change (FC) [3]	EC50 [4] [nM]	other results
CC(C)(Oc1ccc(C(=O)c2ccc(Cl)cc2)cc1)C(=O)O [FENOFIBRIC ACID]	–	–	Activity [1]: 0.059 µg; Activity [2]: 5.79%
O=C(O)c1cccc(NCc2ccc(OCc3ccc(F)cc3)c(OCc3ccc(F)cc3)c2)c1	1.4	810	–
O=C(O)c1cccc(NCc2ccc(OCc3ccc(F)cc3)cc2OCc2ccc(F)cc2)c1	1.2	930	–
O=C(O)c1ccc(NCc2ccc(OCc3ccc(F)cc3)cc2)cc1	0.4	–	–
Fc1ccc(COc2ccc(CNc3cccc(-c4nnn[nH]4)c3)cc2)cc1	1.6	–	–
O=C(O)c1cccc(NCc2ccc(OCc3ccc(F)cc3)c(Cl)c2)c1	1.5	–	–
COc1ccc(CCOc2ccc(CNc3cccc(C(=O)O)c3)cc2)cc1	0.9	–	–
O=C(O)c1cc(NCc2ccc(OCc3ccc(F)cc3)cc2)ccc1F	1.2	1610	–
COc1ccc(COc2ccc(CNc3cccc(OC(C)(C)C(=O)O)c3)cc2)cc1	1.8	–	–
O=C(O)c1cccc(NCc2ccc(OCc3ccc(C(F)(F)F)cc3)cc2)c1	0.9	960	–
O=C(O)c1cccc(NCc2ccc(OCc3ccc(F)c(F)c3)cc2)c1	1.2	360	–
CC(C)(Sc1cccc(NCc2ccc(OCc3ccc(F)cc3)cc2)c1)C(=O)O	1.1	–	–
CC(C)(Oc1ccc(NCc2ccc(OCc3ccc(F)cc3)cc2)cc1)C(=O)O	1.8	–	–
O=C(O)c1cccc(NCc2ccc(OCc3ccc(F)cc3)cc2)c1	1.3	–	-TdeltaS [5]: 0.98 kcal/mol; deltaH [6]: -8.18 kcal/mol; EC50 [7]: > 100000 nM; EC50 [8]: > 100000 nM
C[C@H](Oc1ccc(CNc2cccc(C(=O)O)c2)cc1)c1ccc(F)cc1	1.6	–	–
O=C(O)c1cccc(NCc2ccc(OCc3cccc(F)c3)cc2)c1	1.2	1180	–
Cc1cc(CN(C)c2cccc(C(=O)O)c2)ccc1OCc1ccc(F)cc1	2.1	67	–
O=C(O)c1cccc(NCc2ccc(OCc3ccc(I)cc3)cc2)c1	1.1	1450	–
C[C@@H](Oc1ccc(CNc2cccc(C(=O)O)c2)cc1)c1ccc(F)cc1	0.6	25600	–
O=C(O)c1cccc(NCc2ccc(OCc3ccc(F)cc3)c(F)c2)c1	1.7	–	–
CN(Cc1ccc(OCc2ccc(F)cc2)cc1)c1cccc(C(=O)O)c1	1.7	900	–
O=C(O)c1cccc(NCc2ccc(OCc3ccc(Br)cc3)cc2)c1	1.3	970	–
Cc1cc(CNc2cc(F)cc(C(=O)O)c2)ccc1OCc1ccc(F)cc1	1.5	–	–
O=C(O)c1cc(F)cc(NCc2ccc(OCc3ccc(F)cc3)cc2)c1	1.1	580	Ratio EC50 [9]: > 170; EC50 [7]: > 100000 nM; Ratio EC50 [10]: > 170; EC50 [8]: > 100000 nM
CS(=O)(=O)Nc1cccc(NCc2ccc(OCc3ccc(F)cc3)cc2)c1	0.1	–	–

SMILES	fold change (FC) [3]	EC50 [4] [nM]	other results
O=C(O)c1cccc(NCc2ccc(OCCc3ccccc3)cc2)c1	0.9	–	–
Cc1ccc(C(=O)O)cc1NCc1ccc(OCc2ccc(F)cc2)cc1	0.3	–	–
O=C(O)c1cccc(NCc2ccc(OCc3ccc(F)cc3F)cc2)c1	1.2	540	Ratio EC50 [9]: > 175; EC50 [7]: > 100000 nM; Ratio EC50 [10]: > 175; EC50 [8]: > 100000 nM
CC(C)(Oc1cccc(NCc2ccc(OCc3ccc(F)cc3)cc2)c1)C(=O)O	2	–	–
Cc1cc(CNc2cccc(C(=O)O)c2)ccc1OCc1ccc(Cl)cc1	1.2	–	–
O=C(O)c1cc(Br)cc(NCc2ccc(OCc3ccc(F)cc3)cc2)c1	1.4	1120	Ratio EC50 [9]: > 100; EC50 [7]: > 100000 nM; Ratio EC50 [10]: > 100; EC50 [8]: > 100000 nM
Cc1cc(CNc2cccc(C(=O)O)c2)ccc1OCc1ccc(F)cc1F	1.4	–	–
O=C(O)c1cccc(NCc2ccc(OCc3ccccc3F)cc2)c1	1	–	–
OB(O)c1cccc(NCc2ccc(OCc3ccc(F)cc3)cc2)c1	0.1	–	–
O=C(O)c1cc(Cl)cc(NCc2ccc(OCc3ccc(F)cc3)cc2)c1	1.1	–	–
CC(C)(Oc1ccc(CNc2cccc(C(=O)O)c2)cc1)c1ccc(F)cc1	0.8	8520	–
N#Cc1ccc(COc2ccc(CNc3cccc(C(=O)O)c3)cc2)cc1	1	–	–
O=C(O)c1cccc(NCc2ccc(OCc3ccc(Cl)cc3)cc2)c1	1.5	830	–
Cc1cc(CNc2cccc(C(=O)O)c2)ccc1OCc1ccc(Br)cc1	1.3	–	–
Cc1cc(CNc2cccc(C(=O)O)c2)ccc1OCc1ccc(F)c(F)c1	1.6	–	–
Cc1nc(-c2ccc(C(F)(F)F)cc2)sc1C(=O)NCc1ccc(OC(C)(C)C(=O)O)cc1	1	–	-TdeltaS [5]: 4.9 kcal/mol; deltaH [6]: -14.1 kcal/mol
CC(C)(Oc1cccc(NCc2ccc(OCc3ccc(C(F)(F)F)cc3)cc2)c1)C(=O)O	1.2	–	–
O=C(O)c1cc(F)cc(NCc2ccc(OCc3ccc(F)cc3)c(Cl)c2)c1	1.8	52	–
Cc1cc(CNc2cccc(C(=O)O)c2)ccc1OCc1ccc(I)cc1	1.5	–	–
NS(=O)(=O)c1cccc(NCc2ccc(OCc3ccc(F)cc3)cc2)c1	0.1	–	–
Cc1cc(OCc2ccc(F)cc2)ccc1CNc1cccc(C(=O)O)c1	1.2	1450	–
Cc1cc(CNc2cccc(C(=O)O)c2)ccc1OCc1cc(F)cc(F)c1	1.6	–	–
O=C(NO)c1cccc(NCc2ccc(OCc3ccc(F)cc3)cc2)c1	0.6	–	–
O=C(O)c1cccc(NCc2ccc(OCc3cc(F)cc(F)c3)cc2)c1	1.1	–	–
Cc1cc(CNc2cccc(OC(C)(C)C(=O)O)c2)ccc1OCc1ccc(F)cc1	1.6	–	–
